TRPC4 act: activators of mouse TRPC4 channel, primary screen, Fluo4 calcium, HEK293 TRPC4beta/mu-opioid cells | Fluo4 calcium fluorescence; active compounds read high | hit rate 0.49% among 310,000 | Short transient receptor potential channel 4 (Mus musculus), Q9QUQ5 | B-score at 10 µM;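 active = B-score above 5 SD of library B-scores, and initial fluorescence ratio not above library mean plus 5 SD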;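 also: positive B-score marks a calcium rise read as TRPC4 activation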
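Assay system: HEK293 stable line with TRPC4beta plus mu-opioid receptor; schedule: 45 min room-temperature Fluo4 loading, 110 s read; technique: kinetic Fluo4 calcium fluorescence; evaluation: integrated baseline-normalised fluorescence ratio, converted to per-well B score; controls: buffer (low) and maximal DAMGO (high)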
TRPC6 act: mouse TRPC6 channel activators, primary screen, cell-based, HEK293, membrane potential dye. HEK293-TRPC6 membrane potential dye fluorescence; active compounds read high. B-score at 10 µM. hit rate 0.13% among 310,000;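 active = B-score of the integrated fluorescence ratio above library mean plus 3 SD, and starting fluorescence ratio within library mean plus 5 SD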;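 also: higher score means more depolarization so channel activation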
Target sequence (Q61143 whole entry, looked up): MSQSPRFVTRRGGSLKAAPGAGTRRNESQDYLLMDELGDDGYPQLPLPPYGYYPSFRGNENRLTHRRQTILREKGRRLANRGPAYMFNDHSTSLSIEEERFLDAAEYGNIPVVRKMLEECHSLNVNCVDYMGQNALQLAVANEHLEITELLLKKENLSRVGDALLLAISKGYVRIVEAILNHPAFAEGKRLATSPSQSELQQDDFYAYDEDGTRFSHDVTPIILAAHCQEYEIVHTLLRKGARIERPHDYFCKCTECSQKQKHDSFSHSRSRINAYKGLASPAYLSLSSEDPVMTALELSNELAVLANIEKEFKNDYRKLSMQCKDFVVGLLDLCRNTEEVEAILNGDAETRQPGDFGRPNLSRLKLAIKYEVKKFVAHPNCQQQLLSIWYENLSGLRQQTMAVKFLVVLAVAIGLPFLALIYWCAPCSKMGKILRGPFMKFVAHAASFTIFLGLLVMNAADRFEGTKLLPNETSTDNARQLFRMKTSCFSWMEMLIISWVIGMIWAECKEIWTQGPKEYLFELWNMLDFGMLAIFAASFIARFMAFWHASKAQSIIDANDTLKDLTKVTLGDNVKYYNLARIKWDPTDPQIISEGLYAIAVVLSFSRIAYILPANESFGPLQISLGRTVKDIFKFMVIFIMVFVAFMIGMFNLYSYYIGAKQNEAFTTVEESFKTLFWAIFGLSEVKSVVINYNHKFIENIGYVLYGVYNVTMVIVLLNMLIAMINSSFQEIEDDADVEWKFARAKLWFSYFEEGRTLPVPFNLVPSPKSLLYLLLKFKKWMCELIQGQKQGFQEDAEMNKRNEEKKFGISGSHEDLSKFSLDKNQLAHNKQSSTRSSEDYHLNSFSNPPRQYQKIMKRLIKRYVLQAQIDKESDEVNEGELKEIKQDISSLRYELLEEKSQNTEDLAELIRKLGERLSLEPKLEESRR
TRPC6 inhibitor: mouse TRPC6 channel inhibitors, primary screen, cell-based, HEK293, membrane potential dye; Short transient receptor potential channel 6 (Mus musculus), Q61143; ACh-evoked depolarization; active compounds read low; B-score at 10 µM; hit rate 1.1% among 310,000;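 active = B-score under library mean minus 3 SD, initial fluorescence not abnormally high, positive integrated signal ratio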;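 also: B-score derived from integrated fluorescence ratio over the kinetic read; more negative B-score means stronger inhibition of depolarization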
Yeast superoxide: reduction of superoxide in aged yeast, primary screen, HTS. S. cerevisiae aged cells, superoxide DHE fluorescence; active compounds read low. superoxide response (% of plate mean), % at 10 µM. hit rate 0.18% among 330,000. AID 2690, 2010;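 active = superoxide response under a set limit, about three screen SD below normal, cut at about 65% in these data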;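 also: yeast aged for seven days with compound at 30 °C before DHE staining; 100% = average MFI of all compound-treated wells on the plate with controls excluded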
TRPC4 PAM: positive allosteric modulators of TRPC4, primary screen, cell-based, mouse TRPC4beta, HEK293 mu-opioid, Fluo-4 calcium. Short transient receptor potential channel 4 (Mus musculus), Q9QUQ5. DAMGO EC20, Fluo-4 Ca2+ flux; active compounds read high. B-score at 10 µM. hit rate 0.42% among 310,000. AID 2227, 2009;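 active = B-score of calcium response area above 5 SD of library B-scores, with initial fluorescence ratio within 5 SD of library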;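 also: B-score of integrated fluorescence ratio over time as area under calcium response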
TRPC4 block: inhibitors of mouse TRPC4 channel, primary screen, Fluo4 calcium, HEK293 TRPC4beta/mu-opioid cells. B-score at 10 µM. DAMGO-evoked Fluo4 calcium flux; active compounds read low. hit rate 0.39% among 300,000. AID 2247, 2010. Short transient receptor potential channel 4 (Mus musculus), Q9QUQ5;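 active = B-score over 3 SD under the library average, no early fluorescence shift, positive overall ratio signal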
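Signal: kinetic Fluo4 fluorescence imaging of calcium influx. Material: stable TRPC4beta/mu-opioid receptor HEK293 cells. Probe or stimulus: DAMGO in two steps, submaximal then maximal.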
TRPC4 spec 2: mouse TRPC4 off-target activity of TRPC6 inhibitors, second screen. inhibition, % at 10 µM. shares compounds with TRPC6 inhibitor. hit rate 42% among 920. HEK293 TRPC4/MOR, membrane potential dye fluorescence; channel activated by saturating DAMGO dose;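 active = compounds whose fluorescence signal differed from control wells by over 3 SD, either direction, in both duplicate plates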
TRPC4 spec: mouse TRPC4 modulation by TRPC6 hits, confirmation, selectivity assay for TRPC6 inhibitor project, cell-based, HEK293 TRPC4/mu-opioid, membrane potential dye; AID 2777, 2010; shares compounds with TRPC6 inhibitor; activity change, negative = inhibition, % at 10 µM; hit rate 61% among 920; membrane potential fluorescence;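 active = rise or fall in signal beyond 3 SD of buffer-only wells in both replicate plates, either sign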;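 also: integrated kinetic ratio of fluorescence range over baseline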
HEK293 MPD ctr 2-1: nonspecific membrane potential effects, parental HEK293, confirmation, counter-screen for TRPC6 inhibitor project, cell-based, second counter screen; shares compounds with TRPC6 inhibitor; parental HEK293 membrane potential dye fluorescence; maximal acetylcholine challenge after compound addition; signal change vs control, % at 10 µM; hit rate 31% among 920;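 active = membrane potential signal moving either way by over 3 SD of the maximum-effect control, in both duplicate plates, meaning non-specific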
HEK293 MPD ctr-1: membrane potential modulation in parental HEK293, confirmation, counter-screen for TRPC6 inhibitor project, cell-based; shares compounds with TRPC6 inhibitor; parental HEK293 membrane potential dye fluorescence; membrane potential signal change, % at 10 µM; hit rate 60% among 920;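 active = membrane potential signal shifting up or down by more than 3 SD of buffer-only wells, on both duplicate plates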
HEK293 MPD ctr-2: parental HEK293 membrane potential modulation, confirmation, counter-screen for TRPC6 modulator project, cell-based; shares compounds with TRPC6 inhibitor; membrane potential dye fluorescence; membrane potential signal change, % at 10 µM; hit rate 51% among 2,400;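 active = membrane potential signal moves up or down beyond 5 SD from buffer-only wells, on both duplicate plates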
HEK293 MPD ctr 2-2: second check of TRPC6 modulator effects in parental HEK293 cells | shares compounds with TRPC6 inhibitor | membrane potential dye fluorescence; after compound, maximal acetylcholine stimulation | inhibition, % at 10 µM | hit rate 14% among 2,400 | AID 488926;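 active = membrane potential signal drops by more than 5 SD from the mean control signal, in both duplicate plates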;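 also: plate controls were acetylcholine ECmax control wells for no effect and buffer only wells for full effect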
TRPC4/MOR mod: TRPC4 modulation by TRPC6 hit compounds, confirmation, selectivity assay for TRPC6 modulator project, cell-based, HEK293 TRPC4/mu-opioid, membrane potential dye, mouse | shares compounds with TRPC6 inhibitor | membrane potential fluorescence | percent change from control (negative = decrease, positive = increase), % at 10 µM | hit rate 69% among 2,400;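 active = membrane potential signal moved up or down beyond 5 SD of buffer control wells, in both duplicate plates, actives on both sides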;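 also: plate controls were assay buffer wells for no effect and DAMGO maximal-effect wells for full effect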
TRPC4/MOR inh 2: second check of whether TRPC6 modulators also affect mouse TRPC4. shares compounds with TRPC6 inhibitor. HEK293 TRPC4/mu-opioid, membrane potential dye fluorescence; stimulated with maximal-effect DAMGO. inhibition, % at 10 µM. hit rate 55% among 2,400. AID 488928;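 active = drop in membrane potential signal beyond 5 SD of the control wells in both duplicate plates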;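 also: TRPC4 counter screen for TRPC6 hits run under conditions tuned for TRPC6 not TRPC4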
TRPC6 block conf: mouse TRPC6 channel inhibitors, confirmation, HEK293 cells, membrane potential dye, duplicate; inhibition, % at 10 µM; ACh-evoked depolarization; shares compounds with TRPC6 inhibitor; hit rate 43% among 3,300;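 active = fluorescence ratio falls more than 5 SD below the full-stimulation control mean, in both duplicate runs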;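 also: integrated fluorescence ratio of peak minus minimum over baseline after agonist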
TRPC6 act confirm: mouse TRPC6 channel activators, confirmation, HEK293 cells, membrane potential dye, duplicate | shares compounds with TRPC6 inhibitor | hit rate 11% among 2,800 | activation, % at 10 µM | HEK293-TRPC6 membrane potential dye fluorescence, FDSS | AID 488961, 2010;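 active = ratio signal rise beyond 5 SD above unstimulated control wells' mean, seen in both duplicate runs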;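 also: plate controls were buffer EC0 wells for no effect and acetylcholine ECmax response for full effect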
An asterisk follows results filed as active. Rows were chosen to be rich in hits. Some 2.3% of all compounds tested hit in one or more screens of this group.

For CCOc1ccc2nc(C)cc(Nc3ccc4c(c3)OCCO4)c2c1 the results were TRPC4 act inactive, TRPC6 act inactive, TRPC6 inhibitor -9.84*, Yeast superoxide 102.6, TRPC4 PAM inactive, TRPC4 block inactive, TRPC4 spec 2 inactive, TRPC4 spec -13.3%*, HEK293 MPD ctr 2-1 inactive, HEK293 MPD ctr-1 -178.5%*, TRPC6 block conf inactive and TRPC6 act confirm inactive.
For C[C@H]1O[C@@H](O[C@H]2CC[C@@]3(C)C(CC[C@]4(C)C3C=C[C@]35OC[C@@]6(CCC(C)(C)C[C@H]63)[C@@H](O)C[C@]54C)[C@]2(C)CO)[C@H](O)[C@@H](O[C@@H]2O[C@H](CO)[C@@H](O)[C@H](O)[C@H]2O)[C@H]1O (stereo not given in full) the results were Yeast superoxide 109.8.
For O=C(c1ccccc1)N(c1ccccc1)C1C=CS(=O)(=O)C1 (stereo not given) the results were TRPC4 act inactive, TRPC6 act inactive, TRPC6 inhibitor -6.27*, Yeast superoxide 89.2, TRPC4 PAM inactive, TRPC4 block inactive, HEK293 MPD ctr-2 inactive, HEK293 MPD ctr 2-2 inactive, TRPC4/MOR mod inactive, TRPC4/MOR inh 2 inactive, TRPC6 block conf inactive and TRPC6 act confirm inactive.
`CCOCCCNC(=O)c1oc2ccc(S(=O)(=O)N3CCOCC3)cc2c1C` gave TRPC4 act inactive, TRPC6 act inactive, TRPC6 inhibitor inactive, Yeast superoxide 89.4, TRPC4 PAM inactive and TRPC4 block inactive.
Screening O=C(O)c1ccc(CS(=O)(=O)c2ccc(Br)cc2)cc1 returned TRPC4 act inactive, TRPC6 act inactive, TRPC6 inhibitor inactive, Yeast superoxide 107.7, TRPC4 PAM inactive and TRPC4 block inactive.
Screening CN1C(=S)N(c2cccnc2)C(=O)/C1=C\c1ccc(N(C)C)cc1 returned TRPC4 act inactive, TRPC6 act 12.5*, TRPC6 inhibitor inactive, TRPC4 PAM inactive, TRPC4 block inactive, HEK293 MPD ctr-2 356.0%*, HEK293 MPD ctr 2-2 inactive, TRPC4/MOR mod 108.5%*, TRPC4/MOR inh 2 inactive, TRPC6 block conf inactive and TRPC6 act confirm 106.5%*.
`CC1CN(C(=S)NC(=O)c2cccc([N+](=O)[O-])c2)CC(C)O1` (stereo not given) gave TRPC4 act inactive, TRPC6 act inactive, TRPC6 inhibitor inactive, Yeast superoxide 92.9, TRPC4 PAM inactive and TRPC4 block inactive.
CC(C)C(=O)N1CCN(c2ccc(NC(=O)c3ccc4c(c3)OCCO4)cc2Cl)CC1 was read as TRPC4 act inactive, TRPC6 act inactive, TRPC6 inhibitor inactive, Yeast superoxide 92.1, TRPC4 PAM inactive and TRPC4 block inactive.
For COCCOC(=O)c1nccnc1C(=O)Nc1ccc(S(=O)(=O)N2CCOCC2)cc1 the results were TRPC4 act inactive, TRPC6 act inactive, TRPC6 inhibitor -6.17*, Yeast superoxide 106.7, TRPC4 PAM inactive, TRPC4 block inactive, HEK293 MPD ctr-2 inactive, HEK293 MPD ctr 2-2 inactive, TRPC4/MOR mod inactive, TRPC4/MOR inh 2 inactive, TRPC6 block conf inactive and TRPC6 act confirm inactive.
For COc1ccc(N2C(=O)CSC23C(=O)N2CCCc4cccc3c42)cc1 (stereo not given) the results were TRPC4 act inactive, TRPC6 act inactive, TRPC6 inhibitor -13.5*, Yeast superoxide 99.8, TRPC4 PAM inactive, TRPC4 block inactive, TRPC4 spec 2 inactive, TRPC4 spec inactive, HEK293 MPD ctr 2-1 -29.0%*, HEK293 MPD ctr-1 inactive, TRPC6 block conf 80.7%* and TRPC6 act confirm inactive.
`CN(C)CCN(C(=O)c1cc(Cl)sc1Cl)c1nc2ccc(F)cc2s1` gave TRPC4 act inactive, TRPC6 act inactive, TRPC6 inhibitor inactive, Yeast superoxide 104.3, TRPC4 PAM inactive and TRPC4 block inactive.
For Cc1cccn2c(=O)c3cc(C(=O)NCCN4CCOCC4)c(=N)n(CCCN4CCOCC4)c3nc12 the results were TRPC4 act inactive, TRPC6 act inactive, TRPC6 inhibitor -5.05*, Yeast superoxide 102.6, TRPC4 PAM inactive, TRPC4 block inactive, HEK293 MPD ctr-2 189.0%*, HEK293 MPD ctr 2-2 164.0%*, TRPC4/MOR mod 32.0%*, TRPC4/MOR inh 2 46.5%* and TRPC6 block conf 61.0%*.

Screening results as filed in PubChem BioAssay.
